Reference: ChEMBL document CHEMBL1137054, “Synthesis of 5'-substituted fluoro-neplanocin A analogues: importance of a hydrogen bonding donor at 5'-position for the inhibitory activity of S-adenosylhomocysteine hydrolase” (Bioorg Med Chem Lett, 2004)

Tests used:
[1] = test system: A549; assay: Concentration required for 50% inhibition of A549 cell line (human lung carcinoma cells); format: functional, cell-based
Procedure, shortened: (§1)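 Cytotoxicity in cultured human cancer cells (Col2 colon carcinoma; A549 lung carcinoma). Cells were exposed to serial dilutions of compound, and the value is the concentration giving 50% survival.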

[2] = target: Adenosylhomocysteinase (Homo sapiens, UniProt P23526); assay: Inhibitory activity against enzyme S-adenosyl-homocysteine hydrolase of human placenta
[3] = test system: Col2; assay: Concentration required for 50% inhibition of Col2 cell line (human colon carcinoma cells); format: functional, cell-based; procedure, shortened: as §1

Sequence of Adenosylhomocysteinase (P23526 whole entry): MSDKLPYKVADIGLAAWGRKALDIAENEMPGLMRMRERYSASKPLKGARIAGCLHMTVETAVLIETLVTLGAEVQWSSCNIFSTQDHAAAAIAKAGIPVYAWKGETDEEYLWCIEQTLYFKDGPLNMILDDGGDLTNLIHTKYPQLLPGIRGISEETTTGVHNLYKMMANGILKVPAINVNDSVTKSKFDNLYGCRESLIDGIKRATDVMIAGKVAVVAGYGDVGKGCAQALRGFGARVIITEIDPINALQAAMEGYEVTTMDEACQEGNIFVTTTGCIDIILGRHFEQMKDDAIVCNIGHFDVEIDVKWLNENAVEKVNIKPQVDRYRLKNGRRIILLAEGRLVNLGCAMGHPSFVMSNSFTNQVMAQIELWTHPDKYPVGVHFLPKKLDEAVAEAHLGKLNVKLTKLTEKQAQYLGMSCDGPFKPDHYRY

Row | IC50 [1] [µM] | IC50 [2] [µM] | IC50 [3] [µM] | Compound
1 | > 100 | > 100 | > 100 | Nc1ncnc2c1ncn2[C@@H]1C(F)=C(CF)[C@@H](O)[C@H]1O
2 | > 100 | 97.3 | > 100 | Nc1ncnc2c1ncn2[C@@H]1C(F)=C(CS)[C@@H](O)[C@H]1O
3 | 4.6 | 0.48 | 1.4 | Nc1ncnc2c1ncn2[C@@H]1C(F)=C(CO)[C@@H](O)[C@H]1O [FLUORO-NEPLANOCIN A]

Further lines, the compound ahead of its results:

Row | Compound | IC50 [1] [µM] | IC50 [2] [µM] | IC50 [3] [µM]
4 | [N-]=[N+]=NCC1=C(F)[C@@H](n2cnc3c(N)ncnc32)[C@H](O)[C@@H]1O | 53 | > 100 | 35.9
5 | NCC1=C(F)[C@@H](n2cnc3c(N)ncnc32)[C@H](O)[C@@H]1O | 42.8 | 12.7 | 39.2
